Measurements reported in ChEMBL document CHEMBL5046273, “Development of a Novel, Small-Molecule Brain-Penetrant Histone Deacetylase Inhibitor That Enhances Spatial Memory Formation in Mice” (J Med Chem, 2022).
Activity calls are given as the source filed them. No cut-off for these calls is given here.

Tests used:
Histone deacetylase 2 [1] = molecular target: T1, Histone deacetylase 2 (Homo sapiens, UniProt Q92769); test: Inhibition of recombinant human full-length HDAC2 incubated for 10 mins by Glo-luminescence assay
Method in brief: (§1)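 Compounds were serially diluted and incubated with enzyme for 10 min. HDAC-Glo I/II substrate/developer was then added, and luminescence read after 40 min at 23 °C. IC50 from four-parameter fits from two independent titrations, mean ± SD.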

Histone deacetylase 2 [2] = molecular target: T1, Histone deacetylase 2; test: Inhibition of recombinant human full-length HDAC2 preincubated for 20 mins with DTT followed by enzyme addition and measured after 10 mins by Glo-luminescence assay; method in brief: as §1
DU-145 = test: Cytotoxicity against human DU-145 cells assessed as reduction in cell viability at 0.00125 to 100 uM incubated for 48 hrs by MTT assay; type: functional, cell-based; details: dose 0.00125-100 µM
Method in brief: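 DU145 cells in DMEM with 10% FBS were seeded at 14 000 cells/well and allowed to adhere for 24 h. Test agents were diluted from 10 mM DMSO stocks (100, 50, 25 µM; 10, 5, 1.25 nM) and applied in triplicate for 48 h at 37 °C, 5% CO2, with DMSO as vehicle. Read-out was 250 µg/mL MTT for 4 h, DMSO solubilization, and A570 with 690 nm reference. Values normalized to DMSO.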

T1 sequence (Q92769 whole entry): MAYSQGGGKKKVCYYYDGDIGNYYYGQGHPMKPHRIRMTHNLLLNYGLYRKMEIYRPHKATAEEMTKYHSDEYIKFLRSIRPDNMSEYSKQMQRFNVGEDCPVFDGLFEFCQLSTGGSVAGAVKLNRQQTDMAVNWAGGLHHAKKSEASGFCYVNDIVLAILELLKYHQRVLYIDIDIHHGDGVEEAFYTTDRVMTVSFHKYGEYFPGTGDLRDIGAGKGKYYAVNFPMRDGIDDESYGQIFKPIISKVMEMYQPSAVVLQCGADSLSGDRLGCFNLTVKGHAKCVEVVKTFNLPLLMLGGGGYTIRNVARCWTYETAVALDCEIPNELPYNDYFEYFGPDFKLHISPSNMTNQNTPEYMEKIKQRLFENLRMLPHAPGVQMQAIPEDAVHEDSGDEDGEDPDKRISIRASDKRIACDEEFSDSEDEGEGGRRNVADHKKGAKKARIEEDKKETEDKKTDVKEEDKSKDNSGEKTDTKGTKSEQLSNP

| SMILES | IC50 (Histone deacetylase 2 [1]) [µM] | IC50 (Histone deacetylase 2 [2]) [µM] | Activity (DU-145) |
| --- | --- | --- | --- |
| O=C(O)CC(O)/C=C/CCSSCC/C=C/C(O)CC(=O)O (centres undefined) | 140 | 28 |  |
| CCCC[C@@H](NC(=O)CC(O)/C=C/CCSSCC/C=C/C(O)CC(=O)N[C@H](CCCC)C(=O)O)C(=O)O (some centres undefined) | 140 | 11 |  |
| CCCC[C@@H](NC(=O)CC(O)/C=C/CCSSCC/C=C/C(O)CC(=O)N[C@H](CCCC)C(=O)OC)C(=O)OC (some centres undefined) | 280 | 17 |  |
| CC(C)(C)NC(=O)CC(O)/C=C/CCSSCC/C=C/C(O)CC(=O)NC(C)(C)C (centres undefined) | > 100 | 18 | inactive |
